What was measured:
HT-29 = experiment: Cytotoxicity against human HT29 cells; type: functional, cell-based
P388 = experiment: Cytotoxicity against mouse P388 cells; type: functional, cell-based
[1] = Cytotoxicity against human MEL28 cells; type: functional, cell-based; conditions: SK-MEL-28
A549 = experiment: Cytotoxicity against human A549 cells; type: functional, cell-based
Artemia [2] = experiment: Toxicity against brine shrimp assessed as immobilization at 17 ug/ml; type: organism-based; conditions: in vivo
Summary of the method: (§1)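 Brine shrimp immobilization was scored in a 96-well plate format and reported as percent immobilization with 90% confidence intervals. Where both monovalent and divalent cation salts of a sulfate were isolated, the divalent cation salt was the one tested.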

Artemia [3] = experiment: Toxicity against brine shrimp assessed as immobilization at 50 ug/ml; type: organism-based; conditions: in vivo; summary of the method: as §1

Which IC50 (HT-29) does the source give for `COC(=O)[C@]1(C)[C@@H](OS(=O)(=O)[O-])CC[C@]23C[C@]24CC[C@]2(C)[C@@H]([C@H](C)CC(=O)C=C(C)C)CC[C@@]2(C)[C@@H]4CC[C@@H]13.[Na+]` here?
Its IC50 is over 10 µg/mL.

And the IC50 (P388)?
Its IC50 is over 10 µg/mL.

What about the IC50 [1] of the same compound?
The IC50 was over 10 µg/mL.

What about the IC50 (A549) of the same compound?
The IC50 was over 10 µg/mL.

Which IC50 (HT-29) does the source give for `COC(=O)[C@@H]1[C@@H](OS(=O)(=O)O)CC[C@]2(C)C3=C(CC[C@@H]12)[C@]1(C)CC[C@H]([C@H](C)C[C@@H](O)C=C(C)C)[C@@]1(C)CC3` here?
The IC50 was over 2 µg/mL.

What about the IC50 (P388) of the same compound?
The IC50 was over 2 µg/mL.

What about the IC50 [1] of the same compound?
Its IC50 is over 2 µg/mL.

What about the IC50 (A549) of the same compound?
The IC50 was over 2 µg/mL.

What does the source list for `COC(=O)[C@]1(C)[C@@H](OS(=O)(=O)O)CC[C@]23C[C@]24CC[C@]2(C)[C@@H]([C@H](C)CC(=O)C=C(C)C)CC[C@@]2(C)[C@@H]4CC[C@@H]13`?
IC50 (HT-29): > 10 µg/mL; IC50 (P388): > 10 µg/mL; IC50 [1]: > 10 µg/mL; IC50 (A549): > 10 µg/mL

What does the source list for `COC(=O)[C@@H]1[C@@H](OS(=O)(=O)O)CC[C@]23C[C@]24CC[C@]2(C)[C@@H]([C@H](C)CC(=O)C=C(C)C)CC[C@@]2(C)[C@@H]4CC[C@@H]13`?
IC50 (HT-29): > 1 µg/mL; IC50 (P388): > 1 µg/mL; IC50 [1]: > 1 µg/mL; IC50 (A549): > 1 µg/mL

What does the source list for `COC(=O)[C@]1(C)[C@@H](OS(=O)(=O)O)CC[C@]23C[C@]24CC[C@]2(C)[C@@H]([C@H](C)C[C@@H](O)C=C(C)C)CC[C@@]2(C)[C@@H]4CC[C@@H]13`?
IC50 (HT-29): > 10 µg/mL; Activity (Artemia [2]): 55.7%; IC50 (P388): > 10 µg/mL; IC50 [1]: > 10 µg/mL; IC50 (A549): > 10 µg/mL

With `CC(C)=C[C@H](O)C[C@@H](C)[C@H]1CC[C@@]2(C)[C@@H]3CC[C@H]4[C@](C)(CO)[C@@H](OS(=O)(=O)O)CC[C@@]45C[C@@]35CC[C@]12C` as the compound, how does the IC50 (HT-29) read?
The IC50 was over 10 µg/mL.

What about the Activity (Artemia [2]) of the same compound?
The Activity was 47.1%.

What about the IC50 (P388) of the same compound?
The IC50 was over 10 µg/mL.

And the IC50 [1]?
The IC50 was over 10 µg/mL.

What about the IC50 (A549) of the same compound?
Its IC50 is over 10 µg/mL.

Which IC50 (HT-29) does the source give for `COC(=O)[C@@H]1[C@@H](OS(=O)(=O)O)CC[C@]2(C)C3=C(CC[C@@H]12)[C@]1(C)CC[C@H]([C@H](C)CC(=O)C=C(C)C)[C@@]1(C)CC3` here?
Its IC50 is over 1 µg/mL.

What about the IC50 (P388) of the same compound?
Its IC50 is over 1 µg/mL.

What about the Activity (Artemia [3]) of the same compound?
Its Activity is 35.5%.

What about the IC50 [1] of the same compound?
The IC50 was over 1 µg/mL.

And the IC50 (A549)?
Its IC50 is over 1 µg/mL.

For `COC(=O)[C@]1(C)[C@@H](OS(=O)(=O)[O-])CC[C@]23C[C@]24CC[C@]2(C)[C@@H]([C@H](C)CC(=O)C=C(C)C)CC[C@@]2(C)[C@@H]4CC[C@@H]13.COC(=O)[C@]1(C)[C@@H](OS(=O)(=O)[O-])CC[C@]23C[C@]24CC[C@]2(C)[C@@H]([C@H](C)CC(=O)C=C(C)C)CC[C@@]2(C)[C@@H]4CC[C@@H]13.[Mg+2]`, which IC50 (HT-29) is on record?
The IC50 was over 10 µg/mL.

What about the IC50 (P388) of the same compound?
The IC50 was over 10 µg/mL.

What about the IC50 [1] of the same compound?
The IC50 was over 10 µg/mL.

What about the IC50 (A549) of the same compound?
Its IC50 is over 10 µg/mL.

Which results are given for `COC(=O)[C@@H]1[C@@H](OS(=O)(=O)O)CC[C@]23C[C@]24CC[C@]2(C)[C@@H]([C@H](C)C[C@@H](O)C=C(C)C)CC[C@@]2(C)[C@@H]4CC[C@@H]13`?
IC50 (HT-29): > 1 µg/mL; IC50 (P388): > 1 µg/mL; Activity (Artemia [3]): 39.1%; IC50 [1]: > 1 µg/mL; IC50 (A549): > 1 µg/mL

Which IC50 (HT-29) does the source give for `CC(C)=CC(=O)C[C@@H](C)[C@H]1CC[C@@]2(C)[C@@H]3CC[C@H]4C(C)(C)[C@@H](OS(=O)(=O)O)CC[C@@]45C[C@@]35CC[C@]12C` here?
The IC50 was over 10 µg/mL.

What about the IC50 (P388) of the same compound?
The IC50 was over 10 µg/mL.

What about the IC50 [1] of the same compound?
Its IC50 is over 10 µg/mL.

What about the IC50 (A549) of the same compound?
The IC50 was over 10 µg/mL.

For `CC(C)=C[C@H](O)C[C@@H](C)[C@H]1CC[C@@]2(C)[C@@H]3CC[C@H]4C(C)(C)[C@@H](OS(=O)(=O)O)CC[C@@]45C[C@@]35CC[C@]12C`, which IC50 (HT-29) is on record?
The IC50 was over 2 µg/mL.

What about the IC50 (P388) of the same compound?
The IC50 was over 2 µg/mL.

And the IC50 [1]?
Its IC50 is over 2 µg/mL.

And the IC50 (A549)?
Its IC50 is over 2 µg/mL.

Which results are given for `CC(C)=CC(=O)C[C@@H](C)[C@H]1CC[C@@]2(C)[C@@H]3CC[C@H]4[C@](C)(CO)[C@@H](OS(=O)(=O)O)CC[C@@]45C[C@@]35CC[C@]12C`?
IC50 (HT-29): > 2 µg/mL; IC50 (P388): > 2 µg/mL; IC50 [1]: > 2 µg/mL; IC50 (A549): > 2 µg/mL

For `COC(=O)[C@]1(C)[C@@H](OS(=O)(=O)[O-])CC[C@]23C[C@]24CC[C@]2(C)[C@@H]([C@H](C)CC(=O)C=C(C)C)CC[C@@]2(C)[C@@H]4CC[C@@H]13.COC(=O)[C@]1(C)[C@@H](OS(=O)(=O)[O-])CC[C@]23C[C@]24CC[C@]2(C)[C@@H]([C@H](C)CC(=O)C=C(C)C)CC[C@@]2(C)[C@@H]4CC[C@@H]13.[Ca+2]`, which IC50 (HT-29) is on record?
The IC50 was over 10 µg/mL.

What about the IC50 (P388) of the same compound?
The IC50 was over 10 µg/mL.

And the IC50 [1]?
Its IC50 is over 10 µg/mL.

What about the IC50 (A549) of the same compound?
The IC50 was over 10 µg/mL.

Source: ChEMBL document CHEMBL1155675, “New triterpenoid sulfates from the red alga Tricleocarpa fragilis” (J Nat Prod, 2000)
